Experimental data as given in ChEMBL document CHEMBL4354861, “Re-Evaluating the Mechanism of Action of α,β-Unsaturated Carbonyl DUB Inhibitors b-AP15 and VLX1570: A Paradigmatic Example of Unspecific Protein Cross-linking with Michael Acceptor Motif-Containing Drugs” (J Med Chem, 2020).
The source made the active and inactive calls. No cut-off for these calls is given here.

How the values were obtained:
HeLa [1] = test: Inhibition of deubiquitinase in human HeLa cell extracts assessed as induction of accumulation of high molecular weight mTOR proteins at 1 uM incubated for 2 hrs by immunoblot analysis; format: cell-free
Anamorsin (Homo sapiens) [2] = target: Anamorsin (Homo sapiens) (UniProt Q6FI81); test: Inhibition of CIAPIN1 in human KMS11 cells assessed as induction of high molecular weight complex formation at 100 nM incubated for 6 hrs by immunoblot analysis; format: cell-based
Anamorsin (Homo sapiens), sequence (Q6FI81 whole entry, the tested form may be a part): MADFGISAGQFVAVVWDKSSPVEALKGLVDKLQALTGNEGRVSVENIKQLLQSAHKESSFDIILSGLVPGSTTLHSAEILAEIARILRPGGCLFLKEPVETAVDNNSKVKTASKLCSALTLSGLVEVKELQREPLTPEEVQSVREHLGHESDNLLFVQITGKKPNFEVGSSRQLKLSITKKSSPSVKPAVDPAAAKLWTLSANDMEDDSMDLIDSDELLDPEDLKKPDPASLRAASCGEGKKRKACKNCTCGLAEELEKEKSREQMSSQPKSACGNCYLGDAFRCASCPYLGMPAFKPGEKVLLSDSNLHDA

[3] = target: Ubiquitin carboxyl-terminal hydrolase 14 (Homo sapiens) (UniProt P54578); test: Covalent binding affinity to USP14 in human U2OS cells at 20 uM using probe-1 by ABPP analysis; format: cell-based
Ubiquitin carboxyl-terminal hydrolase 14 (Homo sapiens), sequence (P54578 whole entry): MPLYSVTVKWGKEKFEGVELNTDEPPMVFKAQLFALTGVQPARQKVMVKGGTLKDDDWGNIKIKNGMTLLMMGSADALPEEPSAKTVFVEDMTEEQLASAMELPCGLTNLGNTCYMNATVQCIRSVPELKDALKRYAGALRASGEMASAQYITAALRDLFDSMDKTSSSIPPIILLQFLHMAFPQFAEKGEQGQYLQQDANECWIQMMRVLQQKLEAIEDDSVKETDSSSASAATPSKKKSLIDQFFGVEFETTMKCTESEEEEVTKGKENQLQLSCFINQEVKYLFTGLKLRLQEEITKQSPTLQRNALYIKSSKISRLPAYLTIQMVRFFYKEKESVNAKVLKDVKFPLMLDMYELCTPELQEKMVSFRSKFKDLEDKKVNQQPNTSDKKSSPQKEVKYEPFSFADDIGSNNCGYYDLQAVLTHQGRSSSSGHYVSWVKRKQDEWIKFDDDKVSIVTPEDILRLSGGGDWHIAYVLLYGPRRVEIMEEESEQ
Procedure, shortened: (§1)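 U2OS cells pre-incubated 30 min with competitor (0, 5 or 20 µM), then 5 µM probe 1 for 1 h, in triplicate. Lysates in Triton/SDS buffer mixed with heavy R10K8-labelled probe-treated spike, CuAAC-tagged, NeutrAvidin-enriched, reduced, alkylated, trypsin-digested overnight at 37 °C, LC-MS/MS. Log2(L/H) ratios median-normalised and expressed relative to the no-inhibitor condition.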

[4] = target: T1, Ubiquitin carboxyl-terminal hydrolase 28 (Homo sapiens) (UniProt Q96RU2); test: Covalent binding affinity to USP28 in human U2OS cells at 20 uM using probe-1 by ABPP analysis; format: cell-based; procedure, shortened: as §1
T1 sequence (whole entry): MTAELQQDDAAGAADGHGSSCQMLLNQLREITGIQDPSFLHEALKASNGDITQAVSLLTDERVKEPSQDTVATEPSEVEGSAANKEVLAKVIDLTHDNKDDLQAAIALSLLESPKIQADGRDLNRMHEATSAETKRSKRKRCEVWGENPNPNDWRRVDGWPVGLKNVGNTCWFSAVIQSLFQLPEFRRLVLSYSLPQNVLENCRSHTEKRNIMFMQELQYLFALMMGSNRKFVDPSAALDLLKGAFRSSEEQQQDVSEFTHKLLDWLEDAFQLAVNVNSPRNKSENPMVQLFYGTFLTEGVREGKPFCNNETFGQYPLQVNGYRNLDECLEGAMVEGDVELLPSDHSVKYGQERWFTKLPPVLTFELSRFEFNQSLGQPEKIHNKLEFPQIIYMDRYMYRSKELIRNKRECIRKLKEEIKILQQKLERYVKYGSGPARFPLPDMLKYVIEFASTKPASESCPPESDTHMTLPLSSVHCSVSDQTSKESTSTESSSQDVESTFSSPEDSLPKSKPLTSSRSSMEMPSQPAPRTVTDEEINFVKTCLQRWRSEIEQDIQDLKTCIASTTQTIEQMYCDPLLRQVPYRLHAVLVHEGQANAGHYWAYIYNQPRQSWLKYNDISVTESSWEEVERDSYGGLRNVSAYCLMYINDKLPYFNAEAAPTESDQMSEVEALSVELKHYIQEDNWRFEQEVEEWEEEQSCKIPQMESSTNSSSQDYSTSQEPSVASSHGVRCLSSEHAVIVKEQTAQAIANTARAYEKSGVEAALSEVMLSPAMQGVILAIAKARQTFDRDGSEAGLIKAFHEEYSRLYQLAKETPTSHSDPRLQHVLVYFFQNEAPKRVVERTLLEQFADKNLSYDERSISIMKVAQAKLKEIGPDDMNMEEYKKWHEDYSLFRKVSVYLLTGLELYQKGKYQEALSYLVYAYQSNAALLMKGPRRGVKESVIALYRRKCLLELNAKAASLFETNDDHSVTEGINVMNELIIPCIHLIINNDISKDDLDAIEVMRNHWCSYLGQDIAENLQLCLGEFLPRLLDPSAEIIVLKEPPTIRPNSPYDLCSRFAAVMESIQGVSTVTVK

Anamorsin (Homo sapiens) [5] = target: Anamorsin (Homo sapiens) (UniProt Q6FI81); test: Covalent binding affinity to CIAPIN1 in human U2OS cells at 20 uM using probe-1 by ABPP analysis; format: cell-based; procedure, shortened: as §1
KMS-11 [6] = test: Cytotoxicity in human KMS11 cells assessed as reduction in cell viability incubated for 72 hrs Cell-titer Glo reagent based assay; format: functional; conditions: KMS-11, 72 h
Procedure, shortened: (§2)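 KMS11 (RPMI, seeded 25,000/well) or U2OS (DMEM, 10,000/well, adhered overnight) given varying concentrations, 72 h, biological triplicates, DMSO and bortezomib controls. CellTiter Glo luminescence; EC50 by dose-response fit.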

Anamorsin (Homo sapiens) [7] = target: Anamorsin (Homo sapiens) (UniProt Q6FI81); test: Inhibition of CIAPIN1 in human KMS11 cells assessed as induction of protein aggregation at 100 nM incubated for 1 hr by immunoblot analysis; format: cell-based
[8] = target: T2, Ubiquitin carboxyl-terminal hydrolase isozyme L5 (Homo sapiens) (UniProt Q9Y5K5); test: Covalent binding affinity to UCH-37 in human U2OS cells at 20 uM using probe-1 by ABPP analysis; format: cell-based; procedure, shortened: as §1
T2 sequence (whole entry): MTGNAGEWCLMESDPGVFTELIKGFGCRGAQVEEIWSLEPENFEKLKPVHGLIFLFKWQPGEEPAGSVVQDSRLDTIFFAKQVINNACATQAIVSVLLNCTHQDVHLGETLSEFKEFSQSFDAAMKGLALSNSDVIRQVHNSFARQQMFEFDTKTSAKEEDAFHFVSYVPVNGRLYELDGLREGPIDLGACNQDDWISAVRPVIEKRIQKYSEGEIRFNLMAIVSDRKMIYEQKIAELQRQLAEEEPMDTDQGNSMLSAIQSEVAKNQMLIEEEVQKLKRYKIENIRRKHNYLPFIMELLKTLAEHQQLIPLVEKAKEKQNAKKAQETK

Anamorsin (Homo sapiens) [9] = target: Anamorsin (Homo sapiens) (UniProt Q6FI81); test: Inhibition of CIAPIN1 in human KMS11 cells assessed as deletion of depletion of stable CIAPIN1 levels at 100 nM incubated for 6 hrs by immunoblot analysis; format: cell-based
Anamorsin (Homo sapiens) [10] = target: Anamorsin (Homo sapiens) (UniProt Q6FI81); test: Inhibition of recombinant purified CIAPIN1 (unknown origin) assessed as covalent adduct formation at 10 molar equivalents incubated for 2 hrs by electrospray MS analysis
Procedure, shortened: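 His-tagged full-length human CIAPIN1 (AA1-312, C-terminal 7x His/TEV, 27 µM) incubated with 10 molar equivalents of compound (270 µM) in PBS for 2 h at room temperature, then analysed intact by ES-MS.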

KMS-11 [11] = test: Cytotoxicity in human KMS11 cells assessed as reduction in cell viability at 1 to 10 uM incubated for 16 hrs in presence of GSH by Alamar blue assay; format: functional, cell-based
Procedure, shortened: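 KMS11 seeded at 80,000/well, treated with 1 or 10 µM compound with or without 1 mM GSH for 16 h, 6 biological replicates. Alamar blue fluorescence read at 560/590 nm, normalised to DMSO control.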

Anamorsin (Homo sapiens) [12] = target: Anamorsin (Homo sapiens) (UniProt Q6FI81); test: Inhibition of CIAPIN1 in human KMS11 crude cell extracts assessed as induction of formation of high molecular weight complexes with CIAPIN1 at 20 uM incubated for 2 hrs by immunoblot analysis
HeLa [13] = test: Inhibition of deubiquitinase in human HeLa cell extracts assessed as inhibition of HA-Ub-C2Br probe labeling at 1 to 100 uM incubated for 30 mins by immunoblot analysis; format: cell-free
U2OS = test: Cytotoxicity in human U2OS cells assessed as reduction in cell viability incubated for 72 hrs Cell-titer Glo reagent based assay; format: functional; procedure, shortened: as §2
Anamorsin (Homo sapiens) [14] = target: Anamorsin (Homo sapiens) (UniProt Q6FI81); test: Inhibition of recombinant purified CIAPIN1 (unknown origin) assessed as increase in high molecular weight CIAPIN1 complexes at 1 to 10 molar equivalent 1 by SDS-PAGE and Coomassie Blue staining based method
Procedure, shortened: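 Recombinant CIAPIN1 (1 mg/mL) incubated with DMSO (0.16%) or compound at 1x, 2x, 5x or 10x molar excess, 30 min at 4 °C. Resolved by SDS-PAGE with Coomassie staining.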

Anamorsin (Homo sapiens) [15] = target: Anamorsin (Homo sapiens) (UniProt Q6FI81); test: Inhibition of CIAPIN1 in human KMS11 crude cell extracts assessed as induction of formation of high molecular weight complexes with CIAPIN1 at 20 uM incubated for 2 hrs in presence of GSH by immunoblot analysis
[16] = target: T1, Ubiquitin carboxyl-terminal hydrolase 28 (Homo sapiens); test: Inhibition of USP28 in human HeLa cell extracts assessed as inhibition of HA-Ub-C2Br probe labeling at 1 to 100 uM incubated for 30 mins by immunoblot analysis; format: cell-free
Anamorsin (Homo sapiens) [17] = target: Anamorsin (Homo sapiens) (UniProt Q6FI81); test: Inhibition of recombinant purified CIAPIN1 (unknown origin) assessed as accumulation of protein aggregates at 0.1 to 1.6 uM incubated for 1 to 6 hrs by size exclusion chromatography
Anamorsin (Homo sapiens) [18] = target: Anamorsin (Homo sapiens) (UniProt Q6FI81); test: Inhibition of recombinant purified CIAPIN1 (unknown origin) assessed as covalent modification of cysteine residues incubated for 30 mins LC-MS/MS analysis
Anamorsin (Homo sapiens) [19] = target: Anamorsin (Homo sapiens) (UniProt Q6FI81); test: Inhibition of recombinant purified CIAPIN1 (unknown origin) assessed as disruption of intra-chain disulfide bond in unmodified peptide containing Cys249

| SMILES | inhibition (HeLa [1]) | inhibition (Anamorsin (Homo sapiens) [2]) | Activity [3] | Activity [4] | Activity (Anamorsin (Homo sapiens) [5]) | EC50 (KMS-11 [6]) | inhibition (Anamorsin (Homo sapiens) [7]) | Activity [8] | inhibition (Anamorsin (Homo sapiens) [9]) | inhibition (Anamorsin (Homo sapiens) [10]) | Activity (KMS-11 [11]) | inhibition (Anamorsin (Homo sapiens) [12]) | inhibition (HeLa [13]) | EC50 (U2OS) | inhibition (Anamorsin (Homo sapiens) [14]) | inhibition (Anamorsin (Homo sapiens) [15]) | inhibition [16] | inhibition (Anamorsin (Homo sapiens) [17]) | inhibition (Anamorsin (Homo sapiens) [18]) | inhibition (Anamorsin (Homo sapiens) [19]) |
| --- | --- | --- | --- | --- | --- | --- | --- | --- | --- | --- | --- | --- | --- | --- | --- | --- | --- | --- | --- | --- |
| COc1cc(/C=C/C(=O)CC(=O)/C=C/c2ccc(O)c(OC)c2)ccc1O | Active |  |  |  |  |  |  |  |  |  |  |  |  |  |  |  |  |  |  |  |
| C=CC(=O)N1CC/C(=C\c2ccc(F)c([N+](=O)[O-])c2)C(=O)/C(=C/c2ccc(F)c([N+](=O)[O-])c2)C1 |  | Active | inactive | inactive | Active | 43 nM | Active | inactive | Active | Active | inactive | Active | Active | 98 nM | Active | inactive | Active | Active | Active | Active |
| C#CCC(=O)N1CC/C(=C\c2ccc(F)c([N+](=O)[O-])c2)C(=O)/C(=C/c2ccc(F)c([N+](=O)[O-])c2)C1 |  |  |  |  |  | 46 nM |  |  |  |  |  |  |  | 81 nM |  |  |  |  |  |  |
